# Laboratory results as given in publication PMC11843577 (RSC Medicinal Chemistry, 2025).
# What was measured:
# TDP1 in HCT116 cell line = TDP1 in HCT116 cell line (Homo sapiens, UniProt Q9NUW8); assay: Western blot for TDP1 degradation; format: cell-based; settings: 5h 10 μM within 6 h, 5h 0.1-100 μM and 5i 10, 100 μM within 24 h
# full-length TDP1 = full-length TDP1 (Homo sapiens, UniProt Q9NUW8); assay: TDP1 gel-based fluorescence assay in vitro; format: biochemical
# HCT116 cell line = assay: Synergy assay with camptothecin; format: cell-based, human; settings: HCT116, compound at 10 μM, 72 h cell viability
# Summary of the method: (§1)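 HCT116 colon or U2OS osteosarcoma cells were seeded at 2 × 10³ cells per well and cultured for 72 h in medium containing the test compound together with camptothecin. Viability was read by CellTiter-Glo luminescence, and synergy was judged from these viability data.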
# U2OS cell line = assay: Synergy assay with camptothecin; format: cell-based, human; settings: compound at 10 μM, 72 h cell viability
# Summary of the method: as §1
# full-length TDP2 = biological target: T1, full-length TDP2 (Homo sapiens, UniProt O95551); assay: TDP2 gel-based fluorescence assay in vitro; format: biochemical; settings: ratio of IC50 values of TDP2 vs. TDP1
# T1 sequence (O95551 1-362): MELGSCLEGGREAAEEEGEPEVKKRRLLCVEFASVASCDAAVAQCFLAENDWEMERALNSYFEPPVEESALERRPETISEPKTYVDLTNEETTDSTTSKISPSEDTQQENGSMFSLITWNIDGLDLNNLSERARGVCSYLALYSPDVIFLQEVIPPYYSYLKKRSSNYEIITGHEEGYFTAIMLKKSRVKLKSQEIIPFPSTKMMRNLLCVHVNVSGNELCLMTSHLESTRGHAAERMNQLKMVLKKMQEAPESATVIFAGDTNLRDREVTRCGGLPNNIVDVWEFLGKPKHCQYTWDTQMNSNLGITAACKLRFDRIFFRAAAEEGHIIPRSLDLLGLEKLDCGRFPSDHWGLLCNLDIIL
# Chain of full-length TDP1 (Q9NUW8 whole entry): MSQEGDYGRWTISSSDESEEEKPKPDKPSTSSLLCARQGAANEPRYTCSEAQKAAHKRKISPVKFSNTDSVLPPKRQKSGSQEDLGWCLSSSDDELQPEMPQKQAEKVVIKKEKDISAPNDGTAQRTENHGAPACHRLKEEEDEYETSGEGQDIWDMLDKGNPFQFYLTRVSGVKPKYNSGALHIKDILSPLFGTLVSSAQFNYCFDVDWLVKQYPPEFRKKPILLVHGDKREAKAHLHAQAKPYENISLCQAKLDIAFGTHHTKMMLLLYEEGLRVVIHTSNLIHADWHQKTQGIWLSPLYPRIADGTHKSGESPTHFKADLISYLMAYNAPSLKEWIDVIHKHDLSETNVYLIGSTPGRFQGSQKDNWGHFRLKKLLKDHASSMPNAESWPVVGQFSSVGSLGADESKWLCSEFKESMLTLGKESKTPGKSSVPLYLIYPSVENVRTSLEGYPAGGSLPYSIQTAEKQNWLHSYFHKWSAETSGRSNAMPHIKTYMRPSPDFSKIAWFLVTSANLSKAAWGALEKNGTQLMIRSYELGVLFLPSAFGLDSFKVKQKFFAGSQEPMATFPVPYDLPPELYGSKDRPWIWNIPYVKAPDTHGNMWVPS
# Chain of TDP1 in HCT116 cell line (Q9NUW8 whole entry): as above
Compound,TDP1 IC50 (full-length TDP1),other results
"CN(Cc1cn(Cc2ccc(-c3nc4cc(-c5ccccc5)ccn4c3Nc3ccc(C(=O)O)cc3)cc2)nn1)c1cccc2c1C(=O)N(C1CCC(=O)NC1=O)C2=O (stereo not shown) [Compound 5i, 4-((2-(4-((4-(((2-(2,6-Dioxopiperidin-3-yl)-1,3-dioxoisoindolin-4-yl)(methyl)amino)methyl)-1H-1,2,3-triazol-1-yl)methyl)phenyl)-7-phenylimidazo[1,2-a]pyridin-3-yl)amino)benzoic acid]",–,TDP1 degradation compared with GAPDH (TDP1 in HCT116 cell line): unable to observe degradation effects
"Cc1ncsc1-c1ccc(CNC(=O)[C@@H]2C[C@@H](O)CN2C(=O)[C@@H](NC(=O)COCCOCCOCCOCCn2cc(COc3ccc(-c4nc5cc(-c6ccccc6)ccn5c4Nc4ccc(C(=O)O)cc4)cc3)nn2)C(C)(C)C)cc1 [Compound 5c, 4-((2-(4-((1-((S)-16-((2S,4R)-4-Hydroxy-2-((4-(4-methylthiazol-5-yl)benzyl)carbamoyl)pyrrolidine-1-carbonyl)-17,17-dimethyl-14-oxo-3,6,9,12-tetraoxa-15-azaoctadecyl)-1H-1,2,3-triazol-4-yl)methoxy)phenyl)-7-phenylimidazo[1,2-a]pyridin-3-yl)amino)benzoic acid]",failed to exhibit TDP1 inhibitory potency within the range tested,–
"O=C(COc1cccc2c1C(=O)N(C1CCC(=O)NC1=O)C2=O)NCCCCn1cc(COc2ccc(-c3nc4cc(-c5ccccc5)ccn4c3Nc3ccc(C(=O)O)cc3)cc2)nn1 (stereo not shown) [Compound 5d, 4-((2-(4-((1-(4-(2-((2-(2,6-Dioxopiperidin-3-yl)-1,3-dioxoisoindolin-4-yl)oxy)acetamido)butyl)-1H-1,2,3-triazol-4-yl)methoxy)phenyl)-7-phenylimidazo[1,2-a]pyridin-3-yl)amino)benzoic acid]",did not show TDP1 inhibitory potency within the range tested,–
"Cc1ncsc1-c1ccc(CNC(=O)[C@@H]2C[C@@H](O)CN2C(=O)[C@@H](NC(=O)COCCOCCOCCn2cc(COc3ccc(-c4nc5cc(-c6ccccc6)ccn5c4Nc4ccc(C(=O)O)cc4)cc3)nn2)C(C)(C)C)cc1 [Compound 5b, 4-((2-(4-((1-((S)-13-((2S,4R)-4-Hydroxy-2-((4-(4-methylthiazol-5-yl)benzyl)carbamoyl)pyrrolidine-1-carbonyl)-14,14-dimethyl-11-oxo-3,6,9-trioxa-12-azapentadecyl)-1H-1,2,3-triazol-4-yl)methoxy)phenyl)-7-phenylimidazo[1,2-a]pyridin-3-yl)amino)benzoic acid]",failed to exhibit TDP1 inhibitory potency within the range tested,–
"O=C(COc1cccc2c1C(=O)N(C1CCC(=O)NC1=O)C2=O)NCCCCn1cc(COc2ccc(-c3nc4ccccn4c3Nc3ccc(C(=O)O)cc3)cc2)nn1 (stereo not shown) [Compound 5e, 4-((2-(4-((1-(4-(2-((2-(2,6-Dioxopiperidin-3-yl)-1,3-dioxoisoindolin-4-yl)oxy)acetamido)butyl)-1H-1,2,3-triazol-4-yl)methoxy)phenyl)imidazo[1,2-a]pyridin-3-yl)amino)benzoic acid]",did not show TDP1 inhibitory potency within the range tested,–
"O=C(COc1cccc2c1C(=O)N(C1CCC(=O)NC1=O)C2=O)NCCCCn1cc(-c2ccc(-c3nc4ccccn4c3Nc3ccc(C(=O)O)cc3)cc2)nn1 (stereo not shown) [Compound 5g, 4-((2-(4-(1-(4-(2-((2-(2,6-Dioxopiperidin-3-yl)-1,3-dioxoisoindolin-4-yl)oxy)acetamido)butyl)-1H-1,2,3-triazol-4-yl)phenyl)imidazo[1,2-a]pyridin-3-yl)amino)benzoic acid]",did not show TDP1 inhibitory potency within the range tested,–
"O=C1CCC(N2C(=O)c3cccc(NCc4cn(Cc5ccc(-c6nc7cc(-c8ccccc8)ccn7c6Nc6ccc(C(=O)O)cc6)cc5)nn4)c3C2=O)C(=O)N1 (stereo not shown) [Compound 5h, 4-((2-(4-((4-(((2-(2,6-Dioxopiperidin-3-yl)-1,3-dioxoisoindolin-4-yl)amino)methyl)-1H-1,2,3-triazol-1-yl)methyl)phenyl)-7-phenylimidazo[1,2-a]pyridin-3-yl)amino)benzoic acid]",–,TDP1 degradation compared with GAPDH (TDP1 in HCT116 cell line): unable to observe degradation effects; Synergy in combination with TOP1 inhibitor camptothecin (CPT) (HCT116 cell line): failed to show synergy; Synergy in combination with TOP1 inhibitor camptothecin (CPT) (U2OS cell line): failed to show synergy
"O=C1CCC(N2C(=O)c3cccc(NCCc4cn(Cc5ccc(-c6nc7cc(-c8ccccc8)ccn7c6Nc6ccc(C(=O)O)cc6)cc5)nn4)c3C2=O)C(=O)N1 (stereo not shown) [Compound 5j, 4-((2-(4-((4-(2-((2-(2,6-Dioxopiperidin-3-yl)-1,3-dioxoisoindolin-4-yl)amino)ethyl)-1H-1,2,3-triazol-1-yl)methyl)phenyl)-7-phenylimidazo[1,2-a]pyridin-3-yl)amino)benzoic acid]",–,TDP1 selectivity (full-length TDP2): 1.4
